Measured values from different studies.
Target: Activin receptor type-1B (ACVR1B, Homo sapiens, UniProt P36896)
One construct used (P36896 24-505): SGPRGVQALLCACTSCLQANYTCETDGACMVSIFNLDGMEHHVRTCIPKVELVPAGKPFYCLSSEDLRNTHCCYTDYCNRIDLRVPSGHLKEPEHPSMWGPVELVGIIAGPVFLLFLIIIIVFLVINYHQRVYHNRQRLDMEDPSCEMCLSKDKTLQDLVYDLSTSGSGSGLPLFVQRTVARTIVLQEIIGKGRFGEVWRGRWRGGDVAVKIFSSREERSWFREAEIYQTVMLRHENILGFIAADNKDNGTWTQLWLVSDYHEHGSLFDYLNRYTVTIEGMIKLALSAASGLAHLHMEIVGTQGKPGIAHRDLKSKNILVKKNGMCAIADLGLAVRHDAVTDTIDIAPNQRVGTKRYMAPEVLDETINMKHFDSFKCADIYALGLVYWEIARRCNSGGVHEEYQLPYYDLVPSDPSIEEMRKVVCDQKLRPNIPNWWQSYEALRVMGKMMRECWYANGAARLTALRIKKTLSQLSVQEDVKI

SMILES | effect on | action | technique | tested at | measurement | result
N#CC1(c2ccccn2)CCN(Cc2cc(C(=O)O)c(=O)n3ccccc23)CC1 | cell-free assay |  | competition with immobilised ligand | 1 µM | remaining binding | 94%
Cn1cc(-c2cccc(N3CCc4c(sc5c4CC(C)(C)C5)C3=O)c2CO)cc(Nc2ccncn2)c1=O | enzyme activity | inhibitor |  | 1 µM | inhibition | -5%
O=c1[nH]c2ccccc2n1C1CCN(Cc2ccc(-c3[nH]c4cc5ncnc5cc4nc3-c3ccccc3)cc2)CC1 | cell-free assay |  |  | 0.5 µM | remaining signal | 111%
COc1cc(Nc2ncc(F)c(Nc3ccc4c(n3)NC(=O)C(C)(C)O4)n2)cc(OC)c1OC | binding |  | competition with immobilised ligand | 10 µM | inhibition | 55%
Cn1cc(-c2cc(F)cc(N3CCn4c(cc5c4CCCC5)C3=O)c2CO)cc(Nc2ccc(N3CCN(C4COC4)CC3)cn2)c1=O | enzyme activity | inhibitor |  | 0.1 µM | inhibition | -1%
C#Cc1n[nH]c2c(-c3cn([C@@H](C)c4ccccc4)c(=O)[nH]c3=O)cc(F)cc12 | enzyme activity | inhibitor |  | 0.1 µM | inhibition | -3.3%
CC(C)(C)c1cc(C=C(C#N)C#N)cc(Br)c1O | enzyme activity | inhibitor |  | 0.5 µM | remaining activity | 108%
Nc1ncc(-c2nc(N3CCOCC3)nc(N3CCOCC3)n2)c(C(F)F)n1 | binding |  | competition with immobilised ligand | 10 µM | remaining binding | 94%
C#Cc1n[nH]c2c(-c3cn([C@@H](C)c4ccccn4)c(=O)[nH]c3=O)cc(F)cc12 | enzyme activity | inhibitor |  | 0.1 µM | inhibition | -3.4%
Cc1nn(C)cc1-c1nc2c(N3CCN(Cc4ccc(Cl)cc4)CC3)c(Cl)cnc2[nH]1 | binding |  | competition with immobilised ligand | 1 µM | remaining binding | 68%
COc1ncccc1-c1cnn2ccc(N3CCN(C(=O)OC(C)C)CC3)nc12 | binding |  | competition with immobilised ligand | 1 µM | remaining binding | 93%
Cn1cncc1[C@](O)(COc1ccc(C#N)cc1-c1ccc(OC(F)(F)F)cc1)c1ccc(C#N)cc1 | cell-free assay |  | competition with immobilised ligand | 1 µM | remaining binding | 87%
